Measurements gathered from unrelated publications.
Each line is one published result; the experiments were not run side by side.
CYP3A7: Cytochrome P450 3A7 (CYP3A7, Homo sapiens, UniProt P24462)

`COC(=O)N[C@H](C(=O)NN(CC[C@@]1(Cc2ccccc2)C(=O)N([C@H]2c3ccccc3C[C@H]2O)C[C@@H]1O)Cc1ccc(Br)cc1)C(C)(C)C` has a CC50 of greater than 50 µM (MT4; cell growth or viability, XTT; 5 days).
With `CC[C@H](C)[C@H]1C(=O)N2CCC[C@H]2C(=O)O[C@H](C(C)(C)C)C[C@@H](C)C[C@H](O)CC2=N[C@@H](CCC(=O)N[C@@H](Cc3ccc(OC)cc3)C(=O)N(C)[C@@H](C)C(=O)N1C)CS2` the compound remaining was 100% (metabolic stability; female CD-1 mouse, liver microsomes; 1 µM, 0 h, pH 7.4).
`CCCCCCCCCC(=O)O[C@@]12[C@H](OC(=O)c3ccccc3)[C@@H](C)[C@]3(O)[C@@H]4C=C(C)C(=O)[C@@]4(O)[C@H](O)C(CO)=C[C@H]3[C@@H]1C2(C)C` has a CC50 of greater than 7 µM (MT4; cell growth or viability, ATP luminescence).
`N=c1c2c(-c3ccccc3)c(-c3ccccc3)n(Cc3ccccc3)c2ncn1[C@H]1CC[C@H](O)CC1` has a compound remaining of 44% (metabolic stability; Sprague-Dawley rat, hepatocytes; 1 µM, 4 h).
With `CC[C@H](C)[C@H]1C(=O)N2CCC[C@H]2C(=O)O[C@H](C(C)(C)C)C[C@@H](C)C[C@H](O)[C@H](C)C2=N[C@H](CCC(=O)N[C@@H](Cc3ccc(OC)cc3)C(=O)N(C)[C@@H](C)C(=O)N1C)CS2` the compound remaining was 100% (metabolic stability; female CD-1 mouse, liver microsomes; 1 µM, 0 h, pH 7.4).
For `C=C(C)[C@@]12O[C@@]3(/C=C/C=C/CCCCC)O[C@@H]1[C@@H]1[C@@H]4O[C@]4(CO)[C@@H](O)[C@]4(O)C(=O)C(C)=C[C@H]4[C@@]1(O3)[C@H](C)[C@H]2OC(=O)/C=C/c1ccc(O)cc1`, the IC50 was greater than 0.034 µM (MT4; cell growth or viability, ATP luminescence; 96 h).
`Cc1ncc2n1-c1ccc(Cl)cc1C(c1ccccc1F)=NC2` has a compound remaining of less than 7% (metabolic stability; male rat, liver microsomes; 1 µM, 30 min).
With `O=C(O)C(F)(F)C(F)(F)C(F)(F)C(F)(F)C(F)(F)C(F)(F)C(F)(F)F` the inhibition was 16.3% (CYP3A7; enzyme activity, inhibitor; 10 µM, pH 7.4).
The IC50 of `C=C(C)[C@@]1(O)[C@H](OC(=O)/C=C/C=C/C=C/CCC)[C@@H]2[C@@H]3O[C@]3(CO)[C@@H](O)[C@]3(O)C(=O)C(C)=C[C@H]3[C@@]2(O)[C@H](C)[C@H]1OC(=O)/C=C/c1ccc(O)c(OC)c1` is reported as greater than 0.034 µM (MT4; cell growth or viability, ATP luminescence; 96 h).
With `Cc1ncc2n1-c1ccc(Cl)cc1C(c1ccccc1F)=NC2` the compound remaining was 0.3% (metabolic stability; Sprague-Dawley rat, hepatocytes; 1 µM, 4 h).
`C=C(C)[C@@]12O[C@@]3(/C=C/C=C/C=C/CCC)O[C@@H]1[C@@H]1[C@@H]4O[C@]4(CO)[C@@H](O)[C@]4(O)C(=O)C(C)=C[C@H]4[C@@]1(O3)[C@H](C)[C@H]2OC(=O)/C=C/c1ccc(O)c(OC)c1` gave an IC50 of greater than 0.034 µM (MT4; cell growth or viability, ATP luminescence; 96 h).
For `O=S(=O)(O)C(F)(F)C(F)(F)C(F)(F)C(F)(F)C(F)(F)C(F)(F)C(F)(F)C(F)(F)F`, the IC50 was 20.4 µM (CYP3A7; enzyme activity, inhibitor, fluorescence).
`CCCCCC/C=C/CC(=O)O[C@@]12[C@H](OC(=O)c3ccccc3)[C@@H](C)[C@@]3(O)[C@@H](C=C(CO)C[C@]4(O)C(=O)C(C)=C[C@@H]34)[C@@H]1C2(C)C` gave a CC50 of greater than 7 µM (MT4; cell growth or viability, ATP luminescence).
With `C=C(C)[C@@]12O[C@@]3(/C=C/C=C/C=C/CCC)O[C@@H]1[C@@H]1[C@@H]4O[C@]4(CO)[C@@H](O)[C@]4(O)C(=O)C(C)=C[C@H]4[C@@]1(O3)[C@H](C)[C@H]2OC(=O)/C=C/c1ccc(O)cc1` the IC50 was greater than 0.034 µM (MT4; cell growth or viability, ATP luminescence; 96 h).
